Laboratory results from ChEMBL document CHEMBL4041475, “Novel 2-arylazoimidazole derivatives as inhibitors of Trypanosoma cruzi proliferation: Synthesis and evaluation of their biological activity” (Eur J Med Chem, 2017).
Activity calls are given as the source filed them. The rule behind the calls is not given here.

Assays:
Trypanosoma cruzi [1] = assay: Trypanocidal activity against Trypanosoma cruzi TCC epimastigotes at 1 to 15 uM supplemented with fresh medium containing compound every 9 to 10 days by haemocytometric method; type: functional
In short: (§1)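 TCC strain epimastigotes grown at 28 °C in Diamond medium with haemin and 10% FBS. Seeded at 10×10⁶/mL in duplicate with 1, 5, 10 or 15 μM compound, alongside untreated cultures. Counted daily in a haemocytometer. Every ~9–10 days, re-diluted to 5×10⁶/mL in fresh compound-containing medium to start a new round.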

Trypanosoma cruzi [2] = assay: Trypanocidal activity against Trypanosoma cruzi TCC epimastigotes assessed as parasite duplication time at 1 to 15 uM supplemented with fresh medium containing compound every 9 to 10 days measured on third week; type: functional; in short: as §1
Trypanosoma cruzi [3] = assay: Trypanocidal activity against Trypanosoma cruzi TCC epimastigotes assessed as maximal parasite density at 1 to 15 uM supplemented with fresh medium containing compound every 9 to 10 days measured on third week by haemocytometric method; type: functional; in short: as §1
Trypanosoma cruzi [4] = assay: Trypanocidal activity against Trypanosoma cruzi TCC epimastigotes assessed as effect on parasite motility at 1 to 15 uM supplemented with fresh medium containing compound every 9 to 10 days measured on third week; type: functional; in short: as §1
Trypanosoma cruzi [5] = assay: Trypanocidal activity against Trypanosoma cruzi TCC epimastigotes assessed as effect on parasite viability at 1 to 15 uM supplemented with fresh medium containing compound every 9 to 10 days measured on third week by maximal parasite density; type: functional; in short: as §1
Trypanosoma cruzi [6] = assay: Trypanocidal activity against Trypanosoma cruzi RA tripamastigote bloodstream forms isolated from infected CF1 mouse blood after 24 hrs by haemocytometric method; type: functional
In short: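 RA strain bloodstream trypomastigotes taken from CF1 mouse blood at parasitaemia peak (day 5 p.i.) and diluted in medium to 1.5×10⁶/ml. Exposed in duplicate to 125–1000 μM compound at 4 °C for 24 h. Viable parasites counted in a haemocytometer; % lysis computed against untreated control. IC50 obtained from log %L against log concentration.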

[7] = Cytotoxicity against mouse RAW cells assessed as reduction in cell viability after 24 hrs by MTT assay; type: cell-based
In short: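 RAW cells, 1x10⁵ per well, exposed to 125–1000 μM compound for 24 h at 37 °C, 5% CO₂; MTT added at 1.5 mg/mL final for 4 h, formazan dissolved in 1% SDS/0.01 M HCl, absorbance at 540 nm. CC50 obtained by linear regression of log OD against log concentration. Run in duplicate.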

Trypanosoma cruzi [8] = assay: Trypanocidal activity against Trypanosoma cruzi RA tripamastigote bloodstream forms infected in Balb/c mouse assessed as reduction in circulating parasite level in acute phase at 100 mg/kg, po administered on day 9 post infection for 5 consecutive days; type: functional, organism-based
In short: (§2)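 Balb/c males, 6–8 weeks, groups of six, infected i.p. with 100 RA strain bloodstream trypomastigotes. Oral dosing for 5 consecutive days once parasites were circulating, in 0.1 M PBS pH 7.2, with vehicle as negative control. Tail-vein blood (5 μl) diluted 1:10 in NH₄Cl/Tris lysis buffer and counted in a haemocytometer every other day.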

Trypanosoma cruzi [9] = assay: Trypanocidal activity against Trypanosoma cruzi RA tripamastigote bloodstream forms infected in Balb/c mouse assessed as reduction in parasitaemia at 100 mg/kg, po administered on day 9 post infection for 5 consecutive days measured on day 35 post infection relative to control; type: functional; set-up: scale not given: the % may be the effect or the level left; in short: as §2
Trypanosoma cruzi [10] = assay: Trypanocidal activity against Trypanosoma cruzi RA tripamastigote bloodstream forms infected in Balb/c mouse assessed as mouse survival at 100 mg/kg, po administered on day 9 post infection for 5 consecutive days measured daily during compound dosing up to 45 days post infection; type: functional
In short: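 Male Balb/c mice (6–8 weeks, groups of six) were infected intraperitoneally with 100 bloodstream trypomastigotes harvested from CF1 mice. Oral dosing at 100 mg/kg/day for five consecutive days began once circulating parasites were confirmed microscopically, on day 9 p.i. Drugs were suspended in 0.1 M PBS (pH 7.2), prepared fresh daily; vehicle served as negative control. Mortality was recorded daily to 45 days p.i.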

Trypanosoma cruzi [11] = assay: Trypanocidal activity against Trypanosoma cruzi TCC epimastigotes assessed as parasite duplication time at 15 uM measured after 9 to 10 days (reference value: 2 day); type: functional; in short: as §1
Trypanosoma cruzi [12] = assay: Trypanocidal activity against Trypanosoma cruzi TCC epimastigotes assessed as maximal parasite density at 15 uM measured after 9 to 10 days by haemocytometric method (reference value: 45 10^6/ml); type: functional; in short: as §1
[13] = in the assay text read “day 18 post infection relative” for “day 35 post infection relative”

O=C(Cn1ccnc1/N=N/c1ccc(Cl)cc1)N1CCCC1
Activity (Trypanosoma cruzi [1]): inactive

COc1ccc(/N=N/c2nccn2CC(=O)N2CCOCC2)c([N+](=O)[O-])c1
Activity (Trypanosoma cruzi [1]): inactive

O=C(Cn1ccnc1/N=N/c1ccc([N+](=O)[O-])cc1)NC1CCCCC1
Activity (Trypanosoma cruzi [1]): inactive

O=C(Cn1ccnc1/N=N/c1ccc(C(F)(F)F)cc1)N1CCCCC1
Time (Trypanosoma cruzi [2]): 9 to 12 days | Activity (Trypanosoma cruzi [3]): 5 - 6 ×10⁶ /ml | Activity (Trypanosoma cruzi [4]): Active | Activity (Trypanosoma cruzi [5]): Active | IC50 (Trypanosoma cruzi [6]): 1080 µM | CC50 at 24 h [7]: 415 µM | Activity (Trypanosoma cruzi [8]): Active | Activity (Trypanosoma cruzi [9]; [13]): 60% | survival at 100 mg/kg (Trypanosoma cruzi [10]): 67%

O=C(Cn1ccnc1/N=N/c1ccc([N+](=O)[O-])cc1)N1CCCCC1
Time (Trypanosoma cruzi [11]): 4 days | Activity (Trypanosoma cruzi [12]): 20 ×10⁶ /ml | Time (Trypanosoma cruzi [2]): 9 to 12 days | Activity (Trypanosoma cruzi [3]): 5 - 6 ×10⁶ /ml | Activity (Trypanosoma cruzi [4]): Active | Activity (Trypanosoma cruzi [5]): Active | IC50 (Trypanosoma cruzi [6]): 645 µM | CC50 at 24 h [7]: 206 µM | Activity (Trypanosoma cruzi [8]): Active | Activity (Trypanosoma cruzi [9]; [13]): 71% | survival at 100 mg/kg (Trypanosoma cruzi [10]): 67%

O=C(Cn1ccnc1/N=N/c1ccc(C(F)(F)F)cc1)NC1CCCCC1
Activity (Trypanosoma cruzi [1]): inactive

COc1ccc(/N=N/c2nccn2CC(=O)NC2CCCCC2)c([N+](=O)[O-])c1
Activity (Trypanosoma cruzi [1]): inactive

COc1ccc(/N=N/c2nccn2CC(=O)N2CCCCC2)c([N+](=O)[O-])c1
Activity (Trypanosoma cruzi [1]): inactive

O=C(Cn1ccnc1[N+](=O)[O-])NCc1ccccc1 [BENZNIDAZOLE]
Time (Trypanosoma cruzi [11]): 3 days | Activity (Trypanosoma cruzi [12]): 25 ×10⁶ /ml | Activity (Trypanosoma cruzi [2]): Active | Activity (Trypanosoma cruzi [3]): Active | Activity (Trypanosoma cruzi [4]): Active | Activity (Trypanosoma cruzi [5]): Active | Activity (Trypanosoma cruzi [9]): Active | survival at 100 mg/kg (Trypanosoma cruzi [10]): 100%

CN(C)c1ccc(C(=C2C=CC(=[N+](C)C)C=C2)c2ccc(N(C)C)cc2)cc1 [GENTIAN VIOLET]
IC50 (Trypanosoma cruzi [6]): 2.8 µM

O=C(Cn1ccnc1/N=N/c1ccc([N+](=O)[O-])cc1)N1CCOCC1
Activity (Trypanosoma cruzi [1]): inactive

O=C(Cn1ccnc1/N=N/c1ccc(Cl)cc1)N1CCCCC1
Activity (Trypanosoma cruzi [1]): inactive

O=C(Cn1ccnc1/N=N/c1ccc(C(F)(F)F)cc1)N1CCOCC1
Activity (Trypanosoma cruzi [1]): inactive

O=C(Cn1ccnc1/N=N/c1ccc(C(F)(F)F)cc1)N1CCCC1
Activity (Trypanosoma cruzi [1]): inactive

O=C(Cn1ccnc1/N=N/c1ccc(Cl)c(Cl)c1)N1CCCC1
Activity (Trypanosoma cruzi [1]): inactive

NC(CCCCNC(=O)Cn1ccnc1/N=N/c1ccc([N+](=O)[O-])cc1)C(=O)O (configuration not stated)
Activity (Trypanosoma cruzi [1]): inactive

O=C(Cn1ccnc1/N=N/c1ccc([N+](=O)[O-])cc1)N1CCCC1
Activity (Trypanosoma cruzi [1]): inactive
